From ChEMBL document CHEMBL2086357 (Eur J Med Chem, 2012)

How the values were obtained:
A549 = assay: Antiproliferative activity against human A549 cells after 96 hrs by MTT assay; format: functional; conditions: A549, 96 h
LoVo = assay: Antiproliferative activity against human LoVo cells after 96 hrs by MTT assay; format: functional
MCF7 = assay: Antiproliferative activity against human MCF7 cells after 96 hrs by MTT assay; format: functional; conditions: MCF7, 96 h
PC-3 = assay: Antiproliferative activity against human PC3 cells after 96 hrs by MTT assay; format: functional; conditions: PC-3, 96 h
[1] = biological target: Cyclin-dependent kinase 2/cyclin A (Homo sapiens) (UniProt P24941+P20248+P78396); assay: Inhibition of recombinant CDK2/cyclin A expressed in Sf21 cells using histone H1 as substrate at 10 uM after 10 mins by scintillation counting in presence of [32P]ATP
Method in brief: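 CDK2/cyclin A was combined on ice with histone H1 substrate in kit buffer, then inhibitor was added. Prediluted ³²P-ATP with MgCl2 and cold ATP was added, and tubes were shaken for 10 min at 30 °C. Aliquots were spotted on phosphocellulose paper, washed three times in 0.75% phosphoric acid, rinsed in acetone and counted by scintillation. Percent inhibition versus an untreated control is the mean of duplicate experiments.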

Jurkat = assay: Inhibition of PMA- and PHA-stimulated IL2 production in human Jurkat T cells incubated for 30 mins prior to PMA- and PHA-stimulation by competitive enzyme immunoassay; format: functional, cell-based
CCRF-CEM = assay: Growth inhibition of human CCRF-CEM cells up to 48 hrs by trypan blue exclusion assay; format: functional
[2] = Inhibition of starfish CDK1/cyclin B using histone H1 as substrate after 10 mins in presence of [gamma32P}ATP; set-up: species or system Asteroidea
[3] = Drug degradation in DMEM cell culture medium assessed as (E)-5-(Hydroxyimino)-10-methyl-2,3,4,5-tetrahydroazepino[3,4-b]indol-1(10H)-one at 10 to 100 nmol after 7 days by NMR analysis; format: physicochemical; conditions: 168 h
Method in brief: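 Two solutions of the compound in cell culture medium (10 and 100) were held at 37 °C for seven days. They were then extracted with ethyl acetate, and breakdown was assessed by NMR.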

[4] = biological target: Cyclin-dependent kinase 2/cyclin E1 (Homo sapiens, UniProt P24941); assay: Inhibition of CDK2/cyclin E; format: protein-complex assay
[5] = biological target: Cyclin-dependent kinase 2/cyclin A (Homo sapiens, UniProt P24941); assay: Inhibition of CDK2/cyclin A; format: protein-complex assay

Row | SMILES | GI50 (A549) | GI50 (LoVo) | GI50 (MCF7) | GI50 (PC-3) | inhibition [1] | other results
1 | Cn1c(Br)c(Br)c2c1C(=O)NCC/C2=N\OCc1ccccc1 | – | – | – | – | 22% | –
2 | Nc1nc(C2=C3C(=Nc4ccccc43)C(=O)NCC2)c(O)[nH]1 | – | – | – | – | – | IC50 (Jurkat): 3.5 µM; GI50 (CCRF-CEM): 1.7 µM
3 | O=C1NCC/C(=N\OCc2ccccc2)c2c1[nH]c(Br)c2Br | – | – | – | – | 0% | –
4 | O=C1CCNC(=O)c2[nH]ccc21 [ALDISIN] | > 100 µM | > 100 µM | > 100 µM | > 100 µM | – | –
5 | O=C1Cc2c([nH]c3ccc(Br)cc23)-c2ccccc2N1 [KENPAULLONE] | – | – | – | – | – | IC50 [2]: 0.4 µM
6 | O=C1NCC/C(=N\O)c2c1[nH]c1ccc(Br)cc21 | 63.3 µM | 27.2 µM | 54.6 µM | 46.2 µM | 45% | –
7 | Cn1c2c(c3ccccc31)/C(=N/OCc1ccccc1)CCNC2=O | – | – | – | – | – | Drug degradation [3]: 50%
8 | NC1=NC(=O)/C(=C2\CCNC(=O)c3[nH]c(Br)cc32)N1 [HYMENIALDISINE] | – | – | – | – | – | IC50 [4]: 0.04 µM; IC50 [5]: 0.07 µM
9 | Cn1c2c(c3ccccc31)/C(=N/OCC1CCCCC1)CCNC2=O | 32.1 µM | 20.5 µM | 23.3 µM | 29.1 µM | 12% | Drug degradation [3]: Not Active

More lines, main results first:

Row | GI50 (A549) | GI50 (LoVo) | GI50 (MCF7) | GI50 (PC-3) | inhibition [1] | SMILES | other results
10 | > 100 µM | 36.8 µM | > 100 µM | > 100 µM | – | Cn1c2c(c3ccccc31)C(=O)CCNC2=O | –
11 | 97.7 µM | 36.9 µM | > 100 µM | > 100 µM | – | O=C1NCCC(=O)c2c1[nH]c1ccccc21 | –
12 | – | – | – | – | 13% | Cn1c(Br)c(Br)c2c1C(=O)NCC/C2=N\OCC1CCCCC1 | –
13 | > 100 µM | 40.5 µM | > 100 µM | > 100 µM | – | O=C1NCC/C(=N\O)c2c1[nH]c1ccccc21 | –
14 | > 100 µM | 51.3 µM | > 100 µM | > 100 µM | – | Cn1c2c(c3ccccc31)/C(=N/O)CCNC2=O | –
15 | 34.9 µM | 24.3 µM | 28.1 µM | 23.4 µM | 32% | O=C1NCC/C(=N\OCc2ccccc2)c2c1[nH]c1ccccc21 | –
